Data set [1] is described as follows: Inhibition of human intestinal carboxylesterase using o-nitrophenyl acetate as substrate. In short, it runs like this: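 Purified human intestinal CE (hiCE), chromatographically pure. Read in 96-well format with 3mM o-nitrophenyl acetate in 50mM Hepes, pH7.4. Inhibitors were added in DMSO and the reaction was started by adding enzyme. At least 8 inhibitor concentrations were run in triplicate against DMSO-only controls. Data were fitted to a multifactorial equation, the best model was chosen by Akaike's information criteria, and Ki was taken from the curve fits.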

In data set [2] the target is T1, Liver carboxylesterase 1 (Homo sapiens, UniProt P23141).
T1 sequence (P23141 whole entry): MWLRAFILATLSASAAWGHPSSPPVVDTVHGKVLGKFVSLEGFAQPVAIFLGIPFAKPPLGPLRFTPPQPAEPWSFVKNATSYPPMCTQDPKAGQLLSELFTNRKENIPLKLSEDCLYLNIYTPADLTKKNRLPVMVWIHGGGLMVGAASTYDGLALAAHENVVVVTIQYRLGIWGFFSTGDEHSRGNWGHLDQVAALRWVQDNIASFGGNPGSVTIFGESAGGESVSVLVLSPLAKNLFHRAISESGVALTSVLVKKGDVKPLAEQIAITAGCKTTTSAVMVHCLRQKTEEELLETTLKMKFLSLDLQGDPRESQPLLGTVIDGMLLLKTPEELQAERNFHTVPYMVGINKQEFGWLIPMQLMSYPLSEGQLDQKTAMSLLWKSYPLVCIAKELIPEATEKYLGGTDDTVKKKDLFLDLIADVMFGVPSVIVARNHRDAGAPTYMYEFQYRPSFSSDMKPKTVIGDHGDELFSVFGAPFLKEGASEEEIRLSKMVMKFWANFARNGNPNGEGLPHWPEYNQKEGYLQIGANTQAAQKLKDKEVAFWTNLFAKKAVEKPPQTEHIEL
The data set is described as follows: Inhibition of human liver carboxylesterase 1 using o-nitrophenyl acetate as substrate. In short, it runs like this:
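Chromatographically pure human hCE1 in 50mM Hepes pH7.4 with 3mM o-nitrophenyl acetate. Inhibitor in DMSO, at least 8 concentrations, triplicates, compared against DMSO-only controls. Reaction started by enzyme addition. Data fitted to a multifactorial equation, the best inhibition model chosen by Akaike's information criterion, and Ki taken from the curve fits.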

Data set [3] addresses Acetylcholinesterase (Homo sapiens) (UniProt P22303). Kind of data set: Inhibition of human AChE using acetylthiocholine as substrate at 5 uM by spectrophotometric analysis. The method in brief: (§1)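 Run like the carboxylesterase assay in 50mM Hepes pH7.4 with DMSO-dissolved inhibitor, reaction started by enzyme addition. Substrate is acetylthiocholine (AChE) or butyrylthiocholine (BChE). Inhibitor tested at a single 5µM concentration.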

The target in data set [4] is Cholinesterase (Homo sapiens) (UniProt P06276). Kind of data set: Inhibition of human BChE using butyrylthiocholine as substrate at 5 uM by spectrophotometric analysis. In short, it runs like this:
as §1

Data set [5] is filed under the species Homo sapiens. The data set is described as follows: Selectivity index, ratio of Ki for human liver carboxylesterase 1 to Ki for human intestinal carboxylesterase.
The target of data set [6] is T2, liver carboxylesterase 1 (CES1) (Homo sapiens, UniProt P23141).
T2 sequence (P23141 whole entry): T1 sequence (P23141 whole entry)
The data set is described as follows: Potency index, ratio of miltirone Ki to compound Ki for inhibition of human liver carboxylesterase 1. To be noted: read-out: Ratio Ki.

The species entered for data set [7] is Homo sapiens. Kind of data set: Potency index, ratio of miltirone Ki to compound Ki for inhibition of human intestinal carboxylesterase.

Sequence of Acetylcholinesterase (Homo sapiens) (P22303 whole entry): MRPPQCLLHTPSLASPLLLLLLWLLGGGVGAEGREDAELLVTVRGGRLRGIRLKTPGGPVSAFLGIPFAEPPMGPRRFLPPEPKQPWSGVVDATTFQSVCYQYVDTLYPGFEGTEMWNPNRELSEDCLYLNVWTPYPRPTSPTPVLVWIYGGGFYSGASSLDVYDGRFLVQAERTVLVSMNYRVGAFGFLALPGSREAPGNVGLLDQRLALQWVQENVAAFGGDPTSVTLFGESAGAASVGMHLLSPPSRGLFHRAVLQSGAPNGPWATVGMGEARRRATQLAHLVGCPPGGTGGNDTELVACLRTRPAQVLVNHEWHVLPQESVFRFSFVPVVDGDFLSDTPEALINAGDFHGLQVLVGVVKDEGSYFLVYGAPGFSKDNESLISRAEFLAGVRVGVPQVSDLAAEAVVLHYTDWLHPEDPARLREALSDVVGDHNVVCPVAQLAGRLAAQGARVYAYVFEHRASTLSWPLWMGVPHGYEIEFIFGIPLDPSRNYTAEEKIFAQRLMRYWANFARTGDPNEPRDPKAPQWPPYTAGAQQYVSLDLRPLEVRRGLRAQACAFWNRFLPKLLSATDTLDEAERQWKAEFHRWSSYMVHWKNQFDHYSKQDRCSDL
Sequence of Cholinesterase (Homo sapiens) (P06276 whole entry): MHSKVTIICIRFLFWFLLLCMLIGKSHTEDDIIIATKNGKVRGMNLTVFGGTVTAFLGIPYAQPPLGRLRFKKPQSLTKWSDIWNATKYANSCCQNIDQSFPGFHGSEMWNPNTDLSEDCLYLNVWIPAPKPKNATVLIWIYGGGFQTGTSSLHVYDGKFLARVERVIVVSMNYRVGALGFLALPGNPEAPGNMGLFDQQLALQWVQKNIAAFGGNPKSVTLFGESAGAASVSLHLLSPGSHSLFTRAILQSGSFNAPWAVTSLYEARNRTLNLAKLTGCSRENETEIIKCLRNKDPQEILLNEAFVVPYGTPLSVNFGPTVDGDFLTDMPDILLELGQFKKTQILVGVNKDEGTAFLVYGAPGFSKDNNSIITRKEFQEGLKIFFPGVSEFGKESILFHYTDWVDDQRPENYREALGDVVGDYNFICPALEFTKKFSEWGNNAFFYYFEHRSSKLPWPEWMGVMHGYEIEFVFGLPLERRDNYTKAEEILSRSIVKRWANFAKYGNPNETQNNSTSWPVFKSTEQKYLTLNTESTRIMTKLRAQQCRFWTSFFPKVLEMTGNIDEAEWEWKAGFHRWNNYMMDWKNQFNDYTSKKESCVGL

On to `CC(C)C1=Cc2ccc3c(c2C(=O)C1=O)CC(C)(C)CC3`, for which the values for the Ki in data set [1] and in data set [2] were 31.2 nM and 1870 nM, respectively. In addition, the values for the inhibition in data set [3] and in data set [4] were 20% and 4%, respectively. The Ratio Ki in data set [5] was determined as 60.

Take `O=C1C=C(F)c2ccc3c(c2C1=O)CCCC3`: the Ki (commonly the dissociation constant of the complex between target and ligand, obtained from inhibition or displacement) in data set [1] came to 171 nM; in data set [2] it was 25.9 nM. Also, the figures for the inhibition in data set [3] and in data set [4] were 4% and 33%, respectively. In addition, the Ratio Ki in data set [5] is 0.15.

With `CC(C)C1=Cc2ccc3c(c2C(=O)C1=O)CCCC3(C)C` [MILTIRONE], the results for the inhibition in data set [3] and in data set [4] were 22% and 6%, respectively.

With `CC(C)C1=Cc2ccc3c(c2C(=O)C1=O)CCC(C)(C)C3`, the results for the Ki in data set [1] and in data set [2] were 70.7 nM and 4200 nM, respectively. Moreover, the inhibition (usually the drop in the measured response relative to a control, in per cent) in data set [3] was determined as 30%; in data set [4], 3%. The Ratio Ki in data set [5] stood at 59.5.

For the molecule `CC1=Cc2ccc3c(c2C(=O)C1=O)CCCC3`, the Ki in data set [1] turned out to be 423 nM; in data set [2], 1220 nM. Also, the values for the inhibition in data set [3] and in data set [4] were 5% and 4%, respectively. In addition, the Ratio Ki in data set [5] worked out at 2.9.

In the case of `COC1=Cc2ccc3c(c2C(=O)C1=O)CC(C)(C)CC3`, the Ki in data set [1] was determined as 159 nM; in data set [2] it was 42.5 nM. Also, the inhibition in data set [3] was found to be 2%; in data set [4], 1%. For the same molecule, the Ratio Ki in data set [5] is 0.3.

Take `O=C1C(=O)c2c(ccc3ccccc23)C=C1F`: the Ki came out at 51.3 nM in data set [1] and 48.7 nM in data set [2]. In addition, the inhibition in data set [3] stood at 8%; in data set [4], 3%. Besides, the Ratio Ki in data set [5] is 0.48.

As for `CC1(C)CCc2ccc3c(c2C1)C(=O)C(=O)C=C3F`, the Ki was found to be 386 nM in data set [1] and 14.4 nM in data set [2]. In addition, the selectivity ratio in data set [6] was 175. The values for the inhibition in data set [3] and in data set [4] were 10% and 15%, respectively. Besides, the Ratio Ki in data set [5] was 0.04.

As to `O=C1C(=O)c2c(ccc3c2CCCC3)C=C1F`, the Ki in data set [1] is 112 nM; in data set [2], 12.2 nM. The selectivity ratio in data set [6] came to 210. The inhibition in data set [3] worked out at 16%; in data set [4], 62%. Moreover, the Ratio Ki in data set [5] is 0.11.

`CC(C)C1=Cc2ccc3c(c2C(=O)C1=O)CCCC3`: the Ki in data set [1] was found to be 111 nM; in data set [2], 1050 nM. In addition, the results for the inhibition in data set [3] and in data set [4] were 16% and 1%, respectively.

For `CC1(C)CCc2ccc3c(c2C1)C(=O)C(=O)C=C3`, the Ki in data set [1] stood at 341 nM; in data set [2], 31.9 nM. Also, the inhibition was found to be 2% in data set [3] and 13% in data set [4]. The Ratio Ki in data set [5] stood at 0.09.

With `O=C1C=Cc2ccc3ccccc3c2C1=O`, the Ki was at least 10000 nM in data set [1] and 942 nM in data set [2]. Also, the inhibition in data set [3] amounted to 16%; in data set [4], 13%. Besides, in data set [5], the Ratio Ki was below 0.06.

As for `O=C1C=Cc2ccc3c(c2C1=O)CCCC3`, the inhibitory constant (Ki) in data set [1] worked out at 2180 nM; in data set [2], 131 nM. In addition, the inhibition came to 0% in data set [3] and 54% in data set [4]. Also, the Ratio Ki in data set [5] was 0.06.

Consider `CC1(C)CCc2ccc3c(c2C1)C(=O)C(=O)C(F)=C3`, for which the results for the Ki in data set [1] and in data set [2] were 14.6 nM and 42 nM, respectively. Besides, the inhibition in data set [3] amounted to 3%; in data set [4] it was 23%. For the same molecule, the Ratio Ki in data set [5] amounted to 2.9; in data set [7], 3.

`CC1(C)CCc2ccc3c(c2C1)C(=O)C(=O)C(F)=C3F`: the Ki in data set [1] was determined as 43.3 nM; in data set [2], 102 nM. Further, the inhibition in data set [3] was 4%; in data set [4], 1%. The Ratio Ki in data set [5] was found to be 2.3.

As for `CC1=Cc2ccc3c(c2C(=O)C1=O)CCC(C)(C)C3`, the Ki in data set [1] turned out to be 182 nM; in data set [2] it was 495 nM. Moreover, the figures for the inhibition in data set [3] and in data set [4] were 1% and 2%, respectively. Further, the Ratio Ki in data set [5] came to 2.7.

Turning to `CC1=Cc2ccc3c(c2C(=O)C1=O)CC(C)(C)CC3`, the Ki is 87.9 nM in data set [1] and 2420 nM in data set [2]. Moreover, the inhibition is 0% in data set [3] and 1% in data set [4]. Further, the Ratio Ki in data set [5] is 27.6.

With `CC1=CC(=O)C(=O)c2c1ccc1c2CCCC1`, the Ki in data set [1] was at least 10000 nM; in data set [2], 25.1 nM. The inhibition in data set [3] was 13%; in data set [4], 30%.

In the case of `CC1=Cc2ccc3c(c2C(=O)C1=O)CCOC3`, the Ki in data set [1] and in data set [2] was at least 10000 nM throughout. Moreover, the inhibition worked out at 27% in data set [3] and 0% in data set [4].

The values above are taken from ChEMBL document CHEMBL4196054, “Facile synthesis of 1,2-dione-containing abietane analogues for the generation of human carboxylesterase inhibitors” (Eur J Med Chem, 2018).
